{
  "source": "ChEMBL document CHEMBL2406978",
  "about": "“A novel one-pot synthesis and preliminary biological activity evaluation of cis-restricted polyhydroxy stilbenes incorporating protocatechuic acid and cinnamic acid fragments” (2013)",
  "key": {"Aspergillus flavus": {"tested_on": "Aspergillus flavus", "assay": "[…] activity against Aspergillus flavus IMI 052104 at 50 ug/ml after 24 hrs by agar well diffusion method relative to control", "assay_type": "functional", "conditions": "IMI 052104, 24 h"}, "Fusarium graminearum [1]": {"tested_on": "Fusarium graminearum", "assay": "[…] activity against Fusarium graminearum ATCC 24373 at 50 ug/ml after 24 hrs by agar well diffusion method relative to control", "assay_type": "functional", "conditions": "ATCC 24373, 24 h"}, "Bacillus spizizenii [2]": {"tested_on": "Bacillus spizizenii", "assay": "Antibacterial activity against Bacillus subtilis ATCC 6633 at 50 ug/ml after 24 hrs by agar well diffusion method", "assay_type": "functional"}, "Pseudomonas aeruginosa": {"tested_on": "Pseudomonas aeruginosa", "assay": "Antibacterial activity against Pseudomonas aeruginosa ATCC 10145 at 50 ug/ml after 24 hrs by agar well diffusion method", "assay_type": "functional, organism-based"}, "Candida albicans": {"tested_on": "Candida albicans", "assay": "[…] activity against Candida albicans ATCC 10231 at 50 ug/ml after 24 hrs by agar well diffusion method relative to nystatine", "assay_type": "functional", "conditions": "ATCC 10231, 24 h"}, "[3]": {"tested_on": "Radical scavenging activity", "assay": "Antioxidant activity assessed as DPPH free radical scavenging activity at 3.3 uM measured every 10 mins", "assay_type": "functional", "method_in_brief": "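Compound in methanol (0.5 mL) was added to 0.5 mL of 100 µM DPPH• stock solution, with a final compound level of 3.3 µM and DPPH•/substrate molar ratio 15 (radical in excess). Absorbance at 518 nm was read every 10 min until equilibrium. Methanol served as blank and caffeic acid as reference.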"}, "Aspergillus niger": {"tested_on": "Aspergillus niger", "assay": "[…] activity against Aspergillus niger A3 at 50 ug/ml after 24 hrs by agar well diffusion method relative to control", "assay_type": "functional", "conditions": "A3, 24 h"}, "Escherichia coli": {"tested_on": "Escherichia coli", "assay": "Antibacterial activity against Escherichia coli ATCC 25922 at 50 ug/ml after 24 hrs by agar well diffusion method", "assay_type": "functional, organism-based"}, "Staphylococcus aureus": {"tested_on": "Staphylococcus aureus", "assay": "Antibacterial activity against Staphylococcus aureus ATCC 25923 at 50 ug/ml after 24 hrs by agar well diffusion method", "assay_type": "functional, organism-based"}, "[4]": {"target": "T1, Tyrosinase (Agaricus bisporus) (UniProt O42713)", "T1 sequence (whole entry)": "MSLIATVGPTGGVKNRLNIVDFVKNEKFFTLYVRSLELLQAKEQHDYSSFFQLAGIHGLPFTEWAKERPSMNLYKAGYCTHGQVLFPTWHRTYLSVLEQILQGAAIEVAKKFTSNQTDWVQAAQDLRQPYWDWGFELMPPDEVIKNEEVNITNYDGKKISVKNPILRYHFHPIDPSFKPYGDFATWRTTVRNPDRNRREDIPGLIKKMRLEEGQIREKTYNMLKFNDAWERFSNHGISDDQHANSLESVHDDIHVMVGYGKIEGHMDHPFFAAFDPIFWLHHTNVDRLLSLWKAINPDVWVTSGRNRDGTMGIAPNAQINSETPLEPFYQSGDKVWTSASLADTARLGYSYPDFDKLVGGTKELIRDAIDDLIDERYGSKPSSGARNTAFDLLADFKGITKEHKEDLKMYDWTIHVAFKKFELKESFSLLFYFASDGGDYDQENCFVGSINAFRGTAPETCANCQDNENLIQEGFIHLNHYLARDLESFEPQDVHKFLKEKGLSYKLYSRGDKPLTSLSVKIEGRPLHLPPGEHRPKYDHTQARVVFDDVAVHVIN", "assay": "Inhibition of mushroom tyrosinase using L-tyrosine as substrate at 23 uM after 30 mins by spectrophotometric analysis", "method_in_brief": "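Modified dopachrome method with L-tyrosine substrate, in 3 mL total: 1.0 mL 0.1 M phosphate buffer pH 6.8, 1.0 mL 1.5 mM tyrosine, 0.35 mL 0.2 mM inhibitor stock in DMSO, 0.35 mL water, and 0.30 mL mushroom tyrosinase at 192 U/mL. Reference used DMSO in place of inhibitor. Incubated 37 °C for 30 min, read at 475 nm; activity % = B/A × 100 (sample/reference absorbance).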"}, "Fusarium graminearum [5]": {"tested_on": "Fusarium graminearum", "assay": "[…] activity against Fusarium graminearum ATCC 24373 at 0.17 umol/ml after 24 hrs by agar well diffusion method relative to control", "assay_type": "functional, organism-based"}, "Bacillus spizizenii [6]": {"tested_on": "Bacillus spizizenii", "assay": "Antibacterial activity against Bacillus subtilis ATCC 6633 at 50 ug/ml after 24 hrs by agar well diffusion method relative to amikacin", "assay_type": "functional", "conditions": "ATCC 6633, 24 h", "method_in_brief": "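Agar well diffusion on dried overlays of each test strain. Wells of 7 mm received 100 µL of sample at 0.5 mg/mL in DMSO, with DMSO wells as negative control. Positive controls were an amikacin 30 µg disc for bacteria and 100 µL nystatin 10000 IU/mL for C. albicans. Plates were held 60 min at 4 °C for diffusion, then incubated 24 h at 30 or 37 °C. Inhibition zones were measured in mm, in triplicate, and growth inhibition was expressed relative to the positive control.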"}},
  "note": "The source made the active and inactive calls. The calls are words filed in the database; no cut-off is given here.",
  "data": [
    {"compound": "O=C(O)/C(=C/c1cc(O)c(O)c(O)c1)c1cc(O)c(O)cc1C(=O)O", "values": [
      {"measurement": "inhibition at 50 µg/mL", "setting": "Aspergillus flavus", "result": 42, "unit": "%"},
      {"measurement": "inhibition at 50 µg/mL", "setting": "Fusarium graminearum [1]", "result": 71, "unit": "%"},
      {"measurement": "inhibition", "setting": "Bacillus spizizenii [2]", "result": "inactive"},
      {"measurement": "inhibition", "setting": "Pseudomonas aeruginosa", "result": "inactive"},
      {"measurement": "inhibition at 50 µg/mL", "setting": "Candida albicans", "result": 40, "unit": "%"},
      {"measurement": "Activity", "setting": "[3]", "result": "Active"},
      {"measurement": "inhibition at 50 µg/mL", "setting": "Aspergillus niger", "result": 37, "unit": "%"},
      {"measurement": "inhibition", "setting": "Escherichia coli", "result": "inactive"},
      {"measurement": "inhibition", "setting": "Staphylococcus aureus", "result": "inactive"},
      {"measurement": "inhibition", "setting": "[4]", "result": "Active"}
    ]},
    {"compound": "Oc1ccc(O)cc1", "values": [
      {"measurement": "inhibition", "setting": "[4]", "result": "Active"}
    ]},
    {"compound": "O=C(O)/C(=C/c1ccccc1)c1cc(O)c(O)cc1C(=O)O", "values": [
      {"measurement": "inhibition", "setting": "Fusarium graminearum [5]", "result": "Active"},
      {"measurement": "inhibition at 50 µg/mL", "setting": "Aspergillus flavus", "result": 43, "unit": "%"},
      {"measurement": "inhibition at 50 µg/mL", "setting": "Fusarium graminearum [1]", "result": 89, "unit": "%"},
      {"measurement": "inhibition", "setting": "Bacillus spizizenii [2]", "result": "inactive"},
      {"measurement": "inhibition", "setting": "Pseudomonas aeruginosa", "result": "inactive"},
      {"measurement": "inhibition at 50 µg/mL", "setting": "Candida albicans", "result": 40, "unit": "%"},
      {"measurement": "Activity", "setting": "[3]", "result": "Active"},
      {"measurement": "inhibition at 50 µg/mL", "setting": "Aspergillus niger", "result": 34, "unit": "%"},
      {"measurement": "inhibition", "setting": "Escherichia coli", "result": "inactive"},
      {"measurement": "inhibition", "setting": "Staphylococcus aureus", "result": "inactive"},
      {"measurement": "inhibition", "setting": "[4]", "result": "Active"}
    ]},
    {"compound": "O=C(O)/C(=C/c1ccc(O)cc1)c1cc(O)c(O)cc1C(=O)O", "values": [
      {"measurement": "inhibition at 50 µg/mL", "setting": "Aspergillus flavus", "result": 42, "unit": "%"},
      {"measurement": "inhibition at 50 µg/mL", "setting": "Fusarium graminearum [1]", "result": 72, "unit": "%"},
      {"measurement": "inhibition", "setting": "Bacillus spizizenii [2]", "result": "inactive"},
      {"measurement": "inhibition", "setting": "Pseudomonas aeruginosa", "result": "inactive"},
      {"measurement": "inhibition at 50 µg/mL", "setting": "Candida albicans", "result": 34, "unit": "%"},
      {"measurement": "Activity", "setting": "[3]", "result": "Active"},
      {"measurement": "inhibition at 50 µg/mL", "setting": "Aspergillus niger", "result": 38, "unit": "%"},
      {"measurement": "inhibition", "setting": "Escherichia coli", "result": "inactive"},
      {"measurement": "inhibition", "setting": "Staphylococcus aureus", "result": "inactive"},
      {"measurement": "inhibition", "setting": "[4]", "result": "Active"}
    ]},
    {"compound": "O=C(O)c1ccc(O)c(O)c1", "note": "[PROTOCATECHUIC ACID]", "values": [
      {"measurement": "inhibition at 50 µg/mL", "setting": "Aspergillus flavus", "result": 9, "unit": "%"},
      {"measurement": "inhibition at 50 µg/mL", "setting": "Fusarium graminearum [1]", "result": 76, "unit": "%"},
      {"measurement": "Activity", "setting": "[3]", "result": "Active"},
      {"measurement": "inhibition at 50 µg/mL", "setting": "Aspergillus niger", "result": 40, "unit": "%"},
      {"measurement": "inhibition", "setting": "[4]", "result": "Active"}
    ]},
    {"compound": "COc1cc(C(=O)O)c(/C(=C\\c2cc(C(C)(C)C)c(O)c(C(C)(C)C)c2)C(=O)O)cc1OC", "values": [
      {"measurement": "inhibition at 50 µg/mL", "setting": "Aspergillus flavus", "result": 48, "unit": "%"},
      {"measurement": "inhibition at 50 µg/mL", "setting": "Fusarium graminearum [1]", "result": 70, "unit": "%"},
      {"measurement": "inhibition at 50 µg/mL", "setting": "Candida albicans", "result": 48, "unit": "%"},
      {"measurement": "Activity", "setting": "[3]", "result": 18, "unit": "%"},
      {"measurement": "inhibition at 50 µg/mL", "setting": "Bacillus spizizenii [6]", "result": 44, "unit": "%"},
      {"measurement": "inhibition at 50 µg/mL", "setting": "Aspergillus niger", "result": 44, "unit": "%"},
      {"measurement": "inhibition", "setting": "[4]", "result": "Active"}
    ]},
    {"compound": "O=C(O)/C(=C/c1ccc(O)c(O)c1)c1cc(O)c(O)cc1C(=O)O", "values": [
      {"measurement": "inhibition at 50 µg/mL", "setting": "Aspergillus flavus", "result": 42, "unit": "%"},
      {"measurement": "inhibition at 50 µg/mL", "setting": "Fusarium graminearum [1]", "result": 72, "unit": "%"},
      {"measurement": "inhibition", "setting": "Bacillus spizizenii [2]", "result": "inactive"},
      {"measurement": "inhibition", "setting": "Pseudomonas aeruginosa", "result": "inactive"},
      {"measurement": "inhibition at 50 µg/mL", "setting": "Candida albicans", "result": 45, "unit": "%"},
      {"measurement": "Activity", "setting": "[3]", "result": "Active"},
      {"measurement": "inhibition at 50 µg/mL", "setting": "Aspergillus niger", "result": 37, "unit": "%"},
      {"measurement": "inhibition", "setting": "Escherichia coli", "result": "inactive"},
      {"measurement": "inhibition", "setting": "Staphylococcus aureus", "result": "inactive"},
      {"measurement": "inhibition", "setting": "[4]", "result": "Active"}
    ]},
    {"compound": "CC(C)(C)c1cc(/C=C(/C(=O)O)c2cc(O)c(O)cc2C(=O)O)cc(C(C)(C)C)c1O", "values": [
      {"measurement": "inhibition at 50 µg/mL", "setting": "Aspergillus flavus", "result": 52, "unit": "%"},
      {"measurement": "inhibition at 50 µg/mL", "setting": "Fusarium graminearum [1]", "result": 76, "unit": "%"},
      {"measurement": "inhibition", "setting": "Bacillus spizizenii [2]", "result": "inactive"},
      {"measurement": "inhibition", "setting": "Pseudomonas aeruginosa", "result": "inactive"},
      {"measurement": "inhibition at 50 µg/mL", "setting": "Candida albicans", "result": 40, "unit": "%"},
      {"measurement": "Activity", "setting": "[3]", "result": "Active"},
      {"measurement": "inhibition at 50 µg/mL", "setting": "Aspergillus niger", "result": 44, "unit": "%"},
      {"measurement": "inhibition", "setting": "Escherichia coli", "result": "inactive"},
      {"measurement": "inhibition", "setting": "Staphylococcus aureus", "result": "inactive"},
      {"measurement": "inhibition", "setting": "[4]", "result": "Active"}
    ]},
    {"compound": "O=C(O)/C=C/c1ccc(O)c(O)c1", "note": "[CAFFEIC ACID]", "values": [
      {"measurement": "inhibition at 50 µg/mL", "setting": "Aspergillus flavus", "result": 16, "unit": "%"},
      {"measurement": "inhibition at 50 µg/mL", "setting": "Fusarium graminearum [1]", "result": 63, "unit": "%"},
      {"measurement": "Activity", "setting": "[3]", "result": "Active"},
      {"measurement": "inhibition at 50 µg/mL", "setting": "Aspergillus niger", "result": 35, "unit": "%"},
      {"measurement": "inhibition", "setting": "[4]", "result": "Active"}
    ]}
  ]
}
